Apaf1 activ = activators of human Apaf-1 apoptosome, primary screen, biochemical, DEVD-Rh110 fluorescence, uHTS. hit rate 0.31% among 330,000. Apoptotic protease-activating factor 1 (Homo sapiens), O14727. Apaf-1 apoptosome caspase-3 activation; stronger effect = lower value. AID 489031, 2010. activity change, negative = activation, % at 20 µM;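 active means activity change at or below -40% at 20 µM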
Target sequence (O14727 whole entry, looked up): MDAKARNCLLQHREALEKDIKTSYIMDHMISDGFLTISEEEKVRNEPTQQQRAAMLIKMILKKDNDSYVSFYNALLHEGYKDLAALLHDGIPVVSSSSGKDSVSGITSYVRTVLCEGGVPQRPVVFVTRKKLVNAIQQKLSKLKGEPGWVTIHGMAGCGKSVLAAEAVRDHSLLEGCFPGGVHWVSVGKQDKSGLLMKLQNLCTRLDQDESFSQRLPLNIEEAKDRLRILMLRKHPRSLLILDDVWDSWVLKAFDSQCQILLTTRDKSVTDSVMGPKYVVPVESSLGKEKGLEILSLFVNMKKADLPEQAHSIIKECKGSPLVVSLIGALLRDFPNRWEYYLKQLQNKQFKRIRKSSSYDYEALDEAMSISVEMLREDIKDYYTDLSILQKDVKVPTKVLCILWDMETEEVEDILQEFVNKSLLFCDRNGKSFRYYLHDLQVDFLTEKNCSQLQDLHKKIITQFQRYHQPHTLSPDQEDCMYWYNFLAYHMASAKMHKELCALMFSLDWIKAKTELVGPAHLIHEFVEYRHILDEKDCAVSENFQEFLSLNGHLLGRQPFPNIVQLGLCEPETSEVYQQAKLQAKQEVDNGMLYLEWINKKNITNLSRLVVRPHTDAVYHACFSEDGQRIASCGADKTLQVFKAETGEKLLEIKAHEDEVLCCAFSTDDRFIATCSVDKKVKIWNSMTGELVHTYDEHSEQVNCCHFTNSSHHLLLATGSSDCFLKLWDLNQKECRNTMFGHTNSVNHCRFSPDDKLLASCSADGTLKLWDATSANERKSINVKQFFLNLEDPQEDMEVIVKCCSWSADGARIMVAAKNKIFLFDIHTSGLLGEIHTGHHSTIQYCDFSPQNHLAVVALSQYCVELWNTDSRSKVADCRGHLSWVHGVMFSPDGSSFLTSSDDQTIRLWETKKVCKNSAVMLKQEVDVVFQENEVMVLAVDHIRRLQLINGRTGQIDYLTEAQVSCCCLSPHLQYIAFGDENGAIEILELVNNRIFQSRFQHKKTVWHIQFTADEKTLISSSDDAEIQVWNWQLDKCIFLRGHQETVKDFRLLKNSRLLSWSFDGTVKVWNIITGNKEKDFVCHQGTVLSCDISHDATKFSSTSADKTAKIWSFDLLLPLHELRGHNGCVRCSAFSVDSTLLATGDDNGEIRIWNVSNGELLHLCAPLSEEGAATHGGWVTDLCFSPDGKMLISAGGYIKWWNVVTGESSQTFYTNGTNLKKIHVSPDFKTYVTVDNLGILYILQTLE
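Schedule: 30 min preincubation, 50 min reaction, room temperature / System: biochemical Apaf-1 apoptosome reconstitution / Medium: 20 mM HEPES pH 7.5 with CHAPS, BSA / Evaluation: Caspase-3 cleavage activity downstream of Apaf-1 activation / Detection: Caspase-3-released Rh110 fluorescence, 540 nm emission, 480 nm excitation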
Rh110 interf act = Rh110 fluorescence interference by putative Apaf-1 activators, confirmation, artefact control for Apaf-1 activator project, biochemical, 20 µM. shares compounds with Apaf1 activ. 980 tested, under 10 active. quenched caspase reaction, Ex480/Em540. fluorescence interference (activity change), % at 20 µM, hits read low;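 active means mean activity change at or below -40% when tested at 20 µM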
Apaf-1 act conf = Apaf-1 activators, single-dose retest, confirmation, biochemical, fluorescence, DEVD-Rh110, 20 µM | activity change, negative = activation, % at 20 µM | shares compounds with Apaf1 activ | AID 504617, 2011 | reconstituted apoptosome caspase-3 activity; stronger effect = lower value | hit rate 5% among 980;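 active means mean activity change at or below -40%, meaning activation of 40% or more, at 20 µM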
Starred values were filed as active, the others as inactive; nt = no result shown. Only a sample is shown.

SMILES	Apaf1 activ	Rh110 interf act	Apaf-1 act conf
OCC1(Cc2ccccc2)CCN(Cc2ccc(-c3ccco3)cc2)CC1	-82*	-1	5
C#CC(CC)(CC)NC(=O)/C=C/C(=O)O	-566*	7	11
CCC[C@@H](CN1CCC[C@H]1CN1C(N)=NC[C@@H]1Cc1ccccc1)N1C[C@@H]([C@H](C)CC)N(CCCC2CCCC2)C1=N	77	nt	nt
CC(=O)N(C1=C(Cl)C(=O)c2ccccc2C1=O)C1CCCCC1	85	nt	nt
O=C1C=C(N2CCCCC2)c2ccccc2C1=O	98	nt	nt
COc1ccc(OCC(=O)N/N=C(\C)c2cccs2)cc1	-81*	2	15
Cc1nn(-c2ccccc2)c(C)c1CN(C)C(=O)c1ccc(S(=O)(=O)NCc2ccco2)cc1	49	nt	nt
CNC[C@H](Cc1ccccc1)NC[C@@H](Cc1cccc2ccccc12)NCCc1ccc(C)cc1	48	nt	nt
CN(C)CC/C=C1\c2ccccc2Sc2ccc(Cl)cc21	49	nt	nt
CCCCCCCCCCn1c2c(c(=N)c3c1CCC3)CCC2	74	nt	nt
N#C/C(=N/Nc1ccccc1[N+](=O)[O-])C(N)=S	-40*	10	4
CCOc1ccc(NC(=O)CC2C(=O)N(c3ccccc3)C(=S)N2Cc2ccccn2)cc1 (stereo not given)	-44*	8	10
COc1ccc(-c2csc(-c3ccc(O)cc3)n2)cc1	-116*	8	4
O=C(O)c1ccc(NC2=C/C(=N/S(=O)(=O)c3ccccc3)c3ccccc3C2=O)cc1	96	nt	nt
NC[C@@H]1O[C@H](C23CC4CC(CC(C4)C2)C3)Cc2c1ccc(O)c2O	42	nt	nt
COc1cc(C2NC(=O)NC(C)=C2C(=O)OCC2CCCO2)cc(OC)c1OC (stereo not given)	-359*	9	11
Cc1ccc(F)c(NC(=S)Nc2cccc3ccccc23)c1	78	nt	nt
CN(C)Cc1c(C(=O)N/N=C/c2cccc(OCc3c(F)cccc3Cl)c2)nnn1-c1nonc1N	-96*	-4	11
CCN(CC)CCNC(=O)c1ccc2c(c1NCCO)C(=O)c1ccccc1C2=O	54	nt	nt
O=C(/C=C/c1ccc(-c2ccccc2[N+](=O)[O-])o1)c1ccco1	43	nt	nt
Cc1cc(SCC2=NNC(=O)C2)c(Cl)cc1Cl	47	nt	nt
CCC[C@@H](CN1CCC[C@H]1CN1C(N)=NC[C@@H]1Cc1ccccc1)N1C[C@@H]([C@H](C)CC)N(CCc2ccc(Cl)c(Cl)c2)C1=N	67	nt	nt
Cc1ccc(C=Nc2ccccc2C(=O)Nc2ccccc2)cc1	-464*	5	8
Nc1c(O)cccc1C(=O)O	53	nt	nt
Cc1[nH]n(-c2ccccc2)c(=O)c1/C=N/NC(=O)c1cccc(F)c1	62	nt	nt
SMILES	Apaf1 activ	Rh110 interf act	Apaf-1 act conf
COc1ccc(NC(=O)CCn2c(=S)[nH]c3ccccc3c2=O)cc1	86	nt	nt
Cc1c(C(=O)c2ccc(F)cc2F)c2ccccn2c1CCC#N	63	nt	nt
O=C(CCS(=O)(=O)c1ccc(Br)cc1)NCc1ccc(F)cc1	-99*	nt	nt
CC(=O)c1ccc2c(c1)c(C#N)c1ccccc1[n+]2[O-]	74	nt	nt
C#CCOCCOCCOCCNc1nc(N2CCN(C(=O)CCCCCCCCCCNC(=O)[C@H](CO)n3cc(CCCSC)nn3)CC2)nc(N2CCN(C(=O)CCCCCCCCCCNC(=O)[C@H](CCCCN)n3cc(C[C@@H](C)CC)nn3)CC2)n1	68	nt	nt
O=C(CSc1nc(=O)n2ccccc2n1)NCc1ccccc1Cl	48	nt	nt
C=CCN(CC=C)C(=S)Nc1ccc2nsnc2c1	96	nt	nt
CC1(C)Cc2c(sc3nc(N/N=C/c4ccccc4)[nH]c(=O)c23)CO1	-236*	4	12
COC(=O)c1c(C(=O)OC)c2cccc3cc(-c4ccccc4)c4ccc1c4n32	65	nt	nt
CCCCCCSc1cccc(-c2nc3cc(C)ccn3c2NCc2ccccc2)c1	40	nt	nt
C#CCOCCOCCOCCNc1nc(N2CCN(C(=O)CCCCCCCCCCNC(=O)[C@@H](CCSC)n3cc(CCO)nn3)CC2)nc(N2CCN(C(=O)CCCCCCCCCCNC(=O)[C@H](CCCN=C(N)N)n3cc(C[C@@H](C)CC)nn3)CC2)n1	62	nt	nt
CC(=O)Nc1ccc(S(=O)(=O)NC2=C(N3CCN(C)CC3)C(=O)c3ccccc3C2=O)cc1	60	nt	nt
C#CCOCCOCCOCCNc1nc(N2CCN(C(=O)[C@H](CCCCN)n3cc(CN)nn3)CC2)nc(N2CCN(C(=O)[C@H](CCCCN)n3cc(CN)nn3)CC2)n1	44	nt	nt
CC(=O)NC1=C(NC2CCS(=O)(=O)C2)C(=O)c2ccccc2C1=O (stereo not given)	41	nt	nt
Cn1nc(-c2ccccn2)nc2c(=O)n(C)c(=O)nc1-2	98	nt	nt
Cc1[nH]n(-c2ccccc2)c(=O)c1C(c1cccc([N+](=O)[O-])c1O)c1c(C)[nH]n(-c2ccccc2)c1=O	88	nt	nt
CCC(C)(C)c1ccc(OCCCC[n+]2cccc(C)c2C)c(C(C)(C)CC)c1	69	nt	nt
OCCC1CN(Cc2ccc3ncccc3c2)CCN1Cc1ccccc1 (stereo not given)	-247*	-1	8
NS(=O)(=O)Cc1noc2ccccc12	-79*	-4	7
COc1ccc2c(c1)c1ccc3c(c1n2C)C(=O)C=CC3=O	71	nt	nt
CCN(CC)C(=O)CSc1nc2ccccc2c(=O)n1CC	-176*	5	5
CCOC(=O)C1=C(c2ccccc2)NC(N)=NC1c1ccc(OCc2ccc(C(=O)OC)cc2)cc1 (stereo not given)	61	nt	nt
COC(=O)C1=C(C)N(Cc2ccccc2)C(=NCc2ccc3c(c2)OCO3)N[C@H]1c1ccccc1	45	nt	nt
O=C(NC1CC1)c1ccc(CS(=O)c2ccccc2)o1 (stereo not given)	-97*	3	9
O=C(O)CCC1c2cc3c4cc2OC2Oc5cc6c(cc51)C(CCC(=O)O)c1cc5c7cc1OC(O6)c1cc6cc(c1)Oc1cc(cc(C(=O)O)c1)Oc1cc8cc(c1)C(Oc1cc(c(cc1C5CCC(=O)O)C3CCC(=O)O)OC(O4)c1cc(cc(c1)Oc1cc(cc(C(=O)O)c1)O8)Oc1cc(cc(C(=O)O)c1)Oc1cc(cc2c1)Oc1cc(cc(C(=O)O)c1)O6)O7 (stereo not given)	99	nt	nt
SMILES	Apaf1 activ	Rh110 interf act	Apaf-1 act conf
O=c1[nH]c(C2CCN(S(=O)(=O)c3ccc(C(F)(F)F)cc3)CC2)nc2c1nnn2Cc1ccc(F)cc1	41	nt	nt
CCOC(=O)c1c(CN(C)C)n(C)c2c(O)c(N=NC(N)=O)c3ccc(Br)cc3c12	95	nt	nt
CCOC(=O)N1CCN(C2=C(NS(=O)(=O)c3ccccc3)C(=O)c3ccccc3C2=O)CC1	48	nt	nt
CCN(c1ccccc1)S(=O)(=O)c1cccc(C(=O)NCCN2CCOCC2)c1	44	nt	nt
Cc1cc(/C=C2\SC(=O)N(C)C2=O)c(C)n1-c1ccc(O)cc1	71	nt	nt
O=C(Nc1cccc(CCc2ccccn2)c1)c1cc(F)c(F)cc1Cl	-109*	10	17
CCC(=O)OCCNc1cc(Sc2nc3ccccc3s2)c2nonc2c1[N+](=O)[O-]	46	nt	nt
CC(=O)c1cc(C#N)c(Oc2cccc(C(F)(F)F)c2)nc1C	-151*	9	3
COc1ccc(-n2nc(C(=O)NCC(=O)NC3CCCC(C)C3C)c3ccccc3c2=O)cc1 (stereo not given)	51	nt	nt
O=C(NC(=S)Nn1cnc2c(cnn2-c2ccccc2)c1=O)c1ccc(Oc2ccccc2)cc1	41	nt	nt
O=C(N/N=C\c1ccc(-c2ccccc2[N+](=O)[O-])o1)C1COc2cc3ccccc3cc2O1 (stereo not given)	81	nt	nt
O=C(NC1CCS(=O)(=O)C1)Oc1ccccc1 (stereo not given)	51	nt	nt
